Measured values from ChEMBL document CHEMBL1140960, “Synthesis of amide and urea derivatives of benzothiazole as Raf-1 inhibitor” (2008).
In brackets after ≈: the same amount, converted by molar mass. Activity calls are given as the source filed them. No cut-off for these calls is given here.

Experiments:
SK-HEP1 = assay: Antiproliferative activity against human SKHEP1 cells by SRB assay; assay type: functional
Procedure, shortened: (§1)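 Cells from exponential-phase cultures were trypsinized, counted and plated. Fixation used cold 10% TCA for 1 h at 4 °C, then water washes. Staining was 0.1% SRB in 1% acetic acid for at least 15 min, followed by 1% acetic acid rinses. Dye was solubilized in 10 mM unbuffered Tris base and absorbance read at 540 nm.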

MDA-MB-231 = assay: Antiproliferative activity against human MDA-MB-231 cells by SRB assay; assay type: functional
Procedure, shortened: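 Trypsinized exponential-phase cells were plated at densities chosen for exponential growth over a 5-day assay. Cells were fixed with cold 10% TCA for 1 h at 4 °C, water-washed, stained at least 15 min with 0.1% SRB in 1% acetic acid, and rinsed with 1% acetic acid. Bound dye was solubilized in 10 mM unbuffered Tris base and OD read at 540 nm.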

NUGC-3 = assay: Antiproliferative activity against human NUGC3 cells by SRB assay; assay type: functional; procedure, shortened: as §1
[1] = biological target: RAF proto-oncogene serine/threonine-protein kinase (Homo sapiens) (UniProt P04049); assay: Inhibition of Raf1 at 50 uM by liquid scintillation counting
RAF proto-oncogene serine/threonine-protein kinase (Homo sapiens), sequence (P04049 whole entry): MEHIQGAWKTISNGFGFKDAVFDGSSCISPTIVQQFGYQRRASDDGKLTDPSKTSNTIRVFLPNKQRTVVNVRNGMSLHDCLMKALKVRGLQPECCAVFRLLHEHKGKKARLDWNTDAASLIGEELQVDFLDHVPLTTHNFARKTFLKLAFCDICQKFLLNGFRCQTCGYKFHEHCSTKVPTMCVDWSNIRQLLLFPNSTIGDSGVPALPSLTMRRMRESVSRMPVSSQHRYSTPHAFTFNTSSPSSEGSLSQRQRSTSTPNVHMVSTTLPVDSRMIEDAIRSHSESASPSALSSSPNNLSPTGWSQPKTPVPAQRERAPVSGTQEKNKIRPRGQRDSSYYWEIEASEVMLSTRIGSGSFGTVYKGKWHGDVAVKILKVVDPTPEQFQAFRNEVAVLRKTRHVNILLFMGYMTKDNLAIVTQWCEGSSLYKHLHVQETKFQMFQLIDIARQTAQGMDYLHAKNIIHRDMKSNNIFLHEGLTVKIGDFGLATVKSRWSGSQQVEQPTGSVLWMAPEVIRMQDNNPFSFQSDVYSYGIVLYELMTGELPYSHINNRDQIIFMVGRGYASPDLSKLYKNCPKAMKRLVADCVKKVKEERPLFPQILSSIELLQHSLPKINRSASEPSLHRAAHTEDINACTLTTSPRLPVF
Procedure, shortened: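 Raf-1 and its substrate MEK were diluted together in buffer (20 mM MOPS pH 7.2, 25 mM β-glycerol phosphate, 5 mM EGTA, 1 mM orthovanadate, 1 mM DTT), with compound in 1% final DMSO. Reaction was started with [γ-33P]ATP (1000–3000 dpm/pmol) and run at 32 °C, usually 22 min. Samples went to phosphocellulose mats, were washed with 1% phosphoric acid and counted by scintillation; % inhibition is the mean of three experiments.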

GI50 (SK-HEP1) [µg/mL] | GI50 (MDA-MB-231) [µg/mL] | inhibition [1] [%] | Activity [1] | Structure (SMILES) | GI50 (NUGC-3) [µg/mL]
> 10 | > 10 |  |  | O=C(Nc1nc2ccc(C(F)(F)F)cc2s1)c1ccc([N+](=O)[O-])cc1 | > 10
1.96 (≈ 5.9 µM) | 0.89 (≈ 2.68 µM) | 7.9 |  | O=C(Nc1cccc([N+](=O)[O-])c1)Nc1nc2ccc(F)cc2s1 | 0.83 (≈ 2.5 µM)
> 10 | > 10 |  |  | O=C(Nc1nc2ccc(F)cc2s1)Nc1ccccc1F | > 10
0.18 (≈ 0.578 µM) | 0.1 (≈ 0.321 µM) | 14.9 |  | Cc1cc2nc(NC(=O)Nc3ccccc3C)sc2cc1C | 0.18 (≈ 0.578 µM)
> 10 | 1.03 (≈ 3.3 µM) |  |  | COc1ccc(C(=O)Nc2nc3cc(C)cc(C)c3s2)cc1 | > 10
> 10 | > 10 |  |  | COc1cccc2sc(NC(=O)c3ccc(C#N)cc3)nc12 | > 10
> 10 | > 10 |  |  | Cc1ccccc1NC(=O)Nc1nc2ccc(F)cc2s1 | > 10
2.01 (≈ 6.74 µM) | 0.86 (≈ 2.88 µM) | 37 |  | COc1cccc2sc(NC(=O)c3ccc(C)cc3)nc12 | > 10
1.18 (≈ 3.84 µM) | 0.48 (≈ 1.56 µM) |  | inactive | Cc1cc(C)c2sc(NC(=O)c3ccc(C#N)cc3)nc2c1 | 0.62 (≈ 2.02 µM)
> 10 | > 10 |  |  | O=C(Nc1ccccc1)Nc1nc2ccc(F)cc2s1 | > 10
2.11 (≈ 6.71 µM) | 1.25 (≈ 3.98 µM) | 7.8 |  | COc1ccc(C(=O)Nc2nc3c(OC)cccc3s2)cc1 | 3.46 (≈ 11 µM)
> 10 | > 10 |  |  | COc1ccc2sc(NC(=O)c3ccc(C)cc3)nc2c1 | > 10
> 10 | > 10 |  |  | COc1ccc(NC(=O)Nc2nc3ccc(F)cc3s2)cc1 | > 10
2.1 (≈ 5.72 µM) | 1.89 (≈ 5.15 µM) |  |  | O=C(Nc1nc2ccc([N+](=O)[O-])cc2s1)c1ccc(C(F)(F)F)cc1 | 1.65 (≈ 4.49 µM)
> 10 | > 10 |  |  | COc1ccc2sc(NC(=O)c3ccc(C#N)cc3)nc2c1 | > 10
> 10 | > 10 |  |  | COc1ccc(C(=O)Nc2nc3cc(OC)ccc3s2)cc1 | > 10
> 10 | > 10 |  |  | COc1cccc2sc(NC(=O)c3ccc([N+](=O)[O-])cc3)nc12 | > 10
2.17 (≈ 7.32 µM) | 0.44 (≈ 1.48 µM) |  |  | Cc1ccc(C(=O)Nc2nc3cc(C)cc(C)c3s2)cc1 | 2.37 (≈ 8 µM)
> 10 | > 10 |  |  | Cc1ccc2nc(NC(=O)Nc3cccc([N+](=O)[O-])c3)sc2c1 | > 10
> 10 | > 10 |  |  | COc1cccc2sc(NC(=O)c3ccc(C(F)(F)F)cc3)nc12 | > 10
1.36 (≈ 3.88 µM) | 0.45 (≈ 1.28 µM) |  | inactive | Cc1cc(C)c2sc(NC(=O)c3ccc(C(F)(F)F)cc3)nc2c1 | 1.4 (≈ 4 µM)
> 10 | > 10 |  |  | COc1ccc2sc(NC(=O)c3ccc([N+](=O)[O-])cc3)nc2c1 | > 10
1.74 (≈ 5.32 µM) | 0.29 (≈ 0.886 µM) |  | inactive | Cc1cc(C)c2sc(NC(=O)c3ccc([N+](=O)[O-])cc3)nc2c1 | 1.32 (≈ 4.03 µM)
0.07 (≈ 0.129 µM) | 0.39 (≈ 0.718 µM) |  |  | COc1cccc2c1C(=O)c1c(O)c3c(c(O)c1C2=O)C[C@@](O)(C(=O)CO)C[C@@H]3O[C@H]1C[C@H](N)[C@H](O)[C@H](C)O1 [DOXORUBICIN] | 0.11 (≈ 0.202 µM)
> 10 | > 10 |  |  | COc1ccc2nc(NC(=O)c3ccc(C)cc3)sc2c1 | > 10
> 10 | > 10 |  |  | COc1ccc2sc(NC(=O)c3ccc(C(F)(F)F)cc3)nc2c1 | > 10
2.21 (≈ 6.34 µM) | 0.82 (≈ 2.35 µM) |  | inactive | O=C(Nc1cccc([N+](=O)[O-])c1)Nc1nc2ccc(Cl)cc2s1 | 1.03 (≈ 2.95 µM)
